# Results reported in ChEMBL document CHEMBL4513216, “Probing the Open Global Health Chemical Diversity Library for Multistage-Active Starting Points for Next-Generation Antimalarials” (ACS Infect Dis, 2020).
# Experiment: Toxicity liver stage against HepG2, at 10uM
# Assay type: cell-based
# Design: test concentration 10 uM, cell line HepG2-A16-CD81EGFP
# Details: human, HepG2-A16-CD81EGFP cells; read-out: INHIBITION
# Method in brief: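 Uninfected HepG2-A16-CD81EGFP cells, 3 × 10^3 per well, 1536-well, plated on prespotted compound at 10 μM final, parasite-free screening media added to match infected plates; puromycin 10 μM positive, DMSO 0.5% negative; run in parallel with 48 h PbLuc assay at 37 °C, 5% CO2; viability by CellTiter-Glo luminescence, normalized to controls.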
row,Structure (SMILES),cytotoxicity at 10 µM [%]
1,NC(=O)CN1C(=O)CO[C@H]2CN(Cc3ccc(Cl)cc3)C[C@H]21,13
2,COc1cccc(CN2CC[C@H](c3nnc(C)o3)C2)c1,-0.902
3,CCCC(O)CN1CCC(=O)N(Cc2ccccc2)Cc2ccccc21 (stereo unspecified),5.24
4,COCCn1/c(=N\C(=O)CN(C)S(C)(=O)=O)sc2cc(C)ccc21,-11.7
5,Cc1c(Cl)cccc1S(=O)(=O)NCC(O)c1cccn1C (stereo unspecified),-5.15
6,CNC(=O)CN1C(=O)CCC12CCCN(Cc1ccccc1F)C2 (stereo unspecified),4.76
7,O=C(c1cscn1)N1CCCC12CCCN(S(=O)(=O)c1ccccc1)C2 (stereo unspecified),4.35
8,COc1cc(N2CC[C@@H](OC)[C@@H]2Cc2ccccc2)ncn1,-138
9,O=C(C1CCCC1)N1CCO[C@@H]2CNC[C@@H]21,8.34
10,CN1CCN(C(=O)c2cc3c(s2)CCN3C(=O)C2CC2)CC1,8.52
11,CN(C)C(=O)N1CCC2(CC1)COCCN(c1ncccn1)C2,8.42
12,Cc1ccc(C(=O)N2CCc3ncnc(C)c3CC2)o1,7.89
13,c1coc(CN2CC[C@@H]3O[C@@H](COCC4CCOCC4)CC[C@@H]32)c1,-142
14,COCC1COCCC12CCN(C(=O)CCc1ccccc1C)CC2 (stereo unspecified),-1.52
15,Cc1cc(F)ccc1NC(=O)Cn1cc(C(=O)O)ccc1=O,-0.555
16,Cc1c(C(=O)O)cnn1-c1ccc(-c2nc(C(C)(C)C)no2)cn1,7.19
17,COCc1ncn2c1CN(C(=O)C1CC=CC1)CC2,-5.09
18,Cn1cc(-c2cnc(N3CCOCC3)nc2)cc1C(=O)O,-14.6
19,COc1ccccc1N1CCN(C(=O)Cn2nc(C)c(Cl)c2C)CC1,0.808
20,O=C(Nc1cc(-c2cccnc2)no1)C1CCC1,2.82
21,CC1(Cc2ccc(Cl)cc2)Cc2cc(CCC(=O)O)ccc2O1 (stereo unspecified),2.79
22,COCCN(C)C(=O)c1ccccc1-n1cc(CN(C)C)cn1,-29.5
23,COCC(=O)N1CCCC(Cc2cnc(-c3c(C)n[nH]c3C)cn2)C1 (stereo unspecified),-4.51

row,Structure (SMILES),cytotoxicity at 10 µM [%]
1,Cc1nc2ccccn2c1CC(=O)N[C@@H]1CCC[C@@H](N2CCCC2)[C@@H]1O,-5.13
2,Cc1ccccc1C(=O)N1CCC(n2nnc3cc(F)ccc32)CC1,3.94
3,NS(=O)(=O)CCNC(=O)CCc1cc(Br)cs1,-3.39
4,CCOC(=O)N1CCC(C(=O)Nc2nnc(C(F)(F)F)[nH]2)CC1,-6.01
5,CS(=O)(=O)NC1CCN(C(=O)NCC2CCCO2)CC1 (stereo unspecified),-1.9
6,NC(=O)COCCNC(=O)Nc1sc2ccccc2c1Cl,8.81
7,CCc1nc(CSCc2csc(CS(C)(=O)=O)n2)cs1,-6.79
8,CC(C)CC(NC(=O)CN(C)C(=O)c1ccco1)c1cccs1 (stereo unspecified),-1.24
9,CC1CCCCN1C(=O)COc1nc(C(C)(C)C)no1 (stereo unspecified),-3.22
10,CN1CCOC(CNCC(=O)NCCc2ccc3c(c2)OCCO3)C1 (stereo unspecified),-10.2
11,CC(C)CCN(c1cn[nH]c1)S(=O)(=O)c1cccc(C#N)c1,7.95
12,CC(C)c1noc(C(C)N2CCN(CCc3ccncc3)CC2)n1 (stereo unspecified),2.16
13,CCCc1noc(C(C)N(CC)Cc2ccco2)n1 (stereo unspecified),7.3
14,CNS(=O)(=O)Cc1ccc(CNc2ccc(C#N)cn2)cc1,-6.87
15,CC(C)Nc1cccc(C(=O)NCC(O)c2ccc(F)cc2F)c1 (stereo unspecified),14.8
16,O=C(c1c[nH]c(=O)c(Cl)c1)N1CCc2ccccc2C1,-11.1
17,CCOCCC1(CNC(=O)c2ccc(C)nc2)CCCC1,7.25
18,O=C(NCC(O)COc1ccc(F)cc1)C1(c2ccc(F)cc2)CC1 (stereo unspecified),2.71
19,Cc1cc(C)c(C(=O)Nc2cccc(CN3CCC(CO)CC3)c2)o1,-140
20,Cc1c(NCC(C)(C)C)cccc1C(=O)NCc1ncnn1C,-3.53
21,OCCN1CCC(CNCc2ccc(Br)cc2)CC1,-8.29
22,O=C(NCCc1nnc2n1CCC2)c1ccccc1OC1CCCC1,-2.27
23,Cc1ccc(NC(=O)CN2CCC(OCC3CCCO3)CC2)c(C)c1 (stereo unspecified),-1.7

row,Structure (SMILES),cytotoxicity at 10 µM [%]
1,NC(=O)CN1CCC(NC(=O)N2CCCC2c2ccsc2)CC1 (stereo unspecified),1.91
2,CCN(C(C)=O)c1nc(CN2CCN(c3nccs3)CC2)cs1,-6.01
3,CC(=O)NCCNC(=O)NCCc1c(C)cc(C)cc1C,6.02
4,CC(C)(NC(=O)c1ccc(-c2ccccc2F)s1)C(N)=O,12.7
5,CCS(=O)(=O)NCCCNc1ncnc2cc(F)c(F)cc12,9.29
6,Cc1cccc(C)c1OCC(=O)NC(C)c1nnc2n1CCC2 (stereo unspecified),-3.09
7,COc1ccccc1C(C)(C)NC(=O)NC1CCC(O)CC1 (stereo unspecified),-3.6
8,CN(CC(N)=O)C(=O)c1cn(-c2ccc(Br)cc2)cn1,6.85
9,CCc1nsc(NC2CCCn3nc(CC)nc32)n1 (stereo unspecified),16.2
10,COc1ccc(NC(=O)C(c2cccc(F)c2)N2CCOCC2)cc1 (stereo unspecified),2.42
11,CN(CCc1ccccn1)C(=O)C(c1cccnc1)N1CCOCC1 (stereo unspecified),2.03
12,COc1ccc(-n2cc(CCO)cn2)cc1C(N)=O,5.97
13,CC(NC(=O)c1cc2n(n1)CCCN(C)C2)c1cn2ccsc2n1 (stereo unspecified),-2.51
14,Cc1nn(C)c(C)c1CN(Cc1cccn1-c1ncccn1)C(C)C,-0.316
15,OCC1CCCCN1Cc1nc(Cc2cccc(F)c2)no1 (stereo unspecified),-137
16,Cc1cc(C[C@@H]2COC[C@@H]2NC(=O)CN2CCCCCC2)on1,1.29
17,CCc1ccc(CN(C)Cc2cnc(S(=O)(=O)CC)n2CCOC)cc1,-2.19
18,CO[C@H]1CN(Cc2cc(Cn3cncn3)c(C)cc2C)CC[C@H]1N,-7.29
19,Cc1nc(O)cc(CN2C[C@H](NS(=O)(=O)N(C)C)[C@@H](C3CC3)C2)n1,-5.01
20,Cc1nc(-c2nnc(SCC(=O)O)n2C(C)c2ccccc2)co1 (stereo unspecified),-6.3
21,Cc1nn(C)c(C)c1CCC(=O)N1CC(c2cccnc2)C1,-4.84
22,CCC(C)N(CC)C(=O)c1ccc2[nH]nnc2c1 (stereo unspecified),10.5
23,C[C@@H]1CN(C(=O)C2CCS(=O)(=O)CC2)C[C@@]1(O)C1CC1,3.99

row,Structure (SMILES),cytotoxicity at 10 µM [%]
1,CCC[C@H]1CN(CCS(C)(=O)=O)C[C@@H]1NC(=O)c1ccccc1F,-5.88
2,COc1cccc(OC2CN(C(=O)c3ccoc3C)C2)c1,9.21
3,COc1ccccc1OCc1cc(C(=O)N2CCCCCC2CO)n[nH]1 (stereo unspecified),-2.48
4,O=C(NCCc1cnccn1)c1cccc(S(=O)(=O)NC2CCOC2)c1 (stereo unspecified),6.3
5,CN(Cc1cccc(C(N)=O)c1)Cc1nc2c(cnn2C)c(=O)[nH]1,-2.97
6,CCn1nc2c(cc1=O)CN(Cc1nc(C)c(C)o1)CC2,-3.59
7,CCc1nnc(CN2CCCC2Cn2cc(C)cn2)o1 (stereo unspecified),-6.64
8,O=C(NCC1CCCOC1)c1ccc(-c2ccccc2)[nH]c1=O (stereo unspecified),-12.2
9,Cc1nn(C)c(Cl)c1C1CCCN1C(=O)c1ccoc1C (stereo unspecified),-8.18
10,Cc1ccccc1SCC(=O)NS(=O)(=O)c1ccc2c(c1)OCCO2,-1.22
11,Cc1cc(NC(=O)CN2CCC(N(C)Cc3ncc(C)o3)C2)n(C)n1 (stereo unspecified),-6.49
12,Cc1ccc(C(=O)NCc2ccnc(N(C)C)c2)c(C)c1,-11.1
13,CC(C)(C)c1nc(CN2CCOC(Cn3cccn3)C2)no1 (stereo unspecified),-18.5
14,Cn1ccc(C(=O)NCc2ccc(N3CCOCC3)nc2)cc1=O,-14.3
15,Cc1ncccc1CNCC1CCN(CC(C)O)CC1 (stereo unspecified),-5.59
16,Cc1ccc(NC(=O)N(C)Cc2cnn(C)c2)c(C)c1,-10.7
17,COCCN(C)C(C)c1cccc(S(N)(=O)=O)c1 (stereo unspecified),-28
18,Cc1nc(C2CCCN(C(=O)c3ccc(S(C)(=O)=O)cc3)C2)no1 (stereo unspecified),-11.3
19,Cc1cnn(CC2CCCN2C(=O)c2cc(O)nc3ccccc23)c1 (stereo unspecified),-6.5
20,COCCN1CC(C(=O)NCc2cccnc2-n2cccn2)CC1=O (stereo unspecified),3.74
21,CC(C)c1nnc2n1CCN(C(=O)COc1ccc(C(N)=O)cc1)C2,0.0102
22,CCC(O)CN1CCN(C(=O)c2cccc3[nH]ncc23)CC1 (stereo unspecified),-11.2
23,CN(Cc1ccccc1F)C(=O)CS(=O)(=O)Cc1ccc(Cl)c(Cl)c1,3.2

row,Structure (SMILES),cytotoxicity at 10 µM [%]
1,Cc1cc(C(=O)N[C@H](C)c2onc(-c3cccnc3)c2C(=O)O)c(C)o1,1.47
2,COCC(=O)N1CCC2(CCc3ccc(F)cc32)CC1,-148
3,CC(NCc1ccc(C(N)=O)cc1)c1ccc(Cl)c(Cl)c1 (stereo unspecified),8.8
4,Cc1nc(CN2C(=O)CCC23CCN(Cc2ccoc2)CC3)cs1,-0.902
5,CCn1cncc1CN1CCN(CC2(c3ccc(C)cc3)CC2)CC1,-10.7
6,Cc1cc(CN2C[C@@H](N3CCN(C)CC3)[C@H]3OCCC[C@H]32)oc1C,-132
7,Cc1ncsc1CN1C[C@@H](OCc2ccccn2)[C@H]2OCCC[C@H]21,-141
8,CC(C)(C)NC(=O)CN1CCNCC1,-143
9,CN1CCN(C2COC3(CCN(CC4CC4)CC3)C2)CC1 (stereo unspecified),-6.81
10,O=C1CCCN1Cc1nnc2n1CCN(Cc1ccccn1)CC2,-9.87
11,Cc1nc(CN2Cc3nccn3CC(CN3CCCC3)C2)cs1 (stereo unspecified),2.43
12,C[C@@H]1CN(CCc2ccccc2)C[C@]12CCN(CC(=O)N(C)C)C2=O,-4.19
13,O=C(CC1CC1)N[C@@H]1CN(c2ncccn2)C[C@@H]2CCCO[C@@H]21,9.87
14,CN1CCN(C(=O)NC2CCCC2)Cc2cccnc21,-0.123
15,Cn1cccc1C(=O)NC[C@]12COC[C@H]1CN(Cc1nccs1)C2,-2.74
16,COC1COC2(CCN(Cc3cccc(Cl)c3)CC2)C1 (stereo unspecified),-1.31
17,Cc1nc(CN2CC3(CCN(c4ncc(F)cn4)C3)CC2=O)cs1 (stereo unspecified),3.25
18,CN1CCN(C(=O)c2n[nH]c3c2CN(C2CCOCC2)CC3)CC1,3.41
19,CCn1cc(-n2cc3nc(N4CCCC4)[nH]cc-3c2=O)cn1,2.77
